This passage reports T/C and Activity results from ChEMBL document CHEMBL1955860, “Design, synthesis, and biological evaluation of 4-arylmethyl-1-phenylpyrazole and 4-aryloxy-1-phenylpyrazole derivatives as novel androgen receptor antagonists” (Bioorg Med Chem, 2012).

Data set [1] can be described thus: Anticancer activity against human LNCaP-hr cells xenografted in BALB/c athymic nude mouse assessed as prostate specific antigen level in plasma at 50 mg/kg, po bid after 28 days relative to control. It counts as functional. In short, it runs like this:
(§1)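 Mice castrated, then given LNCaP-hr cells (5 × 10⁷ cells/mL in PBS/Matrigel 1:1) s.c. in flank the same day; grouped at ~100–300 mm³ tumor volume (n = 6/group); from next day, oral dosing in 0.5% methylcellulose vehicle, bid or qd, 28 days. T/C% = tumor volume increase in treated/vehicle group × 100; serum/plasma PSA at end by ELISA.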
(Xenograft models place foreign cells or tissue in a host animal.)

A short description of data set [2]: Anticancer activity against human LNCaP-hr cells xenografted in BALB/c athymic nude mouse assessed as change in tumor volume at 50 mg/kg, po bid after 28 days relative to control. Type of data set: functional. The procedure, abridged: as §1
Data set [3] is described as follows: Anticancer activity against human LNCaP-hr cells assessed as prostate specific antigen level at 1 uM after 3 days by enzyme immunoassay relative to control. Type of data set: functional. In short, it runs like this:
(§2)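 LNCaP-hr cells (CRPC model, T877A AR) seeded at 40,000 cells/well in phenol red-free RPMI1640 with 10% DCC-FBS; compounds at 1–10 µM added next day; secreted PSA measured and expressed as % of control; n = 3.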

Data set [4] in a line: Anticancer activity against human LNCaP-hr cells assessed as prostate specific antigen level at 10 uM after 3 days by enzyme immunoassay relative to control. It counts as functional. In short, it runs like this: as §2
For data set [5], the system named is Mus musculus. The experiment in a line: Toxicity in athymic nude BALB/c mouse xenografted with human LNCaP-hr cells assessed as body weight loss at 50 mg/kg, po bid after 28 days. It counts as organism-based. Details: dose 50 mg/kg, route oral. The following applies: in vivo. The procedure, abridged:
(§3)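 Castrated mice bearing s.c. LNCaP-hr xenografts (n = 6/group), dosed orally twice daily for 28 days in 0.5% methylcellulose vehicle; body weight tracked over the treatment period versus castration + vehicle controls.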

Data set [6] can be described thus: Anticancer activity against human LNCaP-hr cells xenografted in BALB/c athymic nude mouse assessed as change in tumor volume at 40 mg/kg, po bid after 28 days relative to control. Type of data set: functional. The procedure, abridged:
as §1

In data set [7] the test system is Mus musculus. Briefly: Toxicity in athymic nude BALB/c mouse xenografted with human LNCaP-hr cells assessed as body weight loss at 40 mg/kg, po bid after 28 days. Type of data set: organism-based. Details: dose 40 mg/kg, route oral. To be noted: in vivo. In short, it runs like this:
as §3

Data set [8] can be described thus: Anticancer activity against human LNCaP-hr cells xenografted in BALB/c athymic nude mouse assessed as prostate specific antigen level in plasma at 20 mg/kg, po bid after 28 days relative to control. Type of data set: functional. In short, it runs like this:
as §1

Data set [9] can be described thus: Anticancer activity against human LNCaP-hr cells xenografted in BALB/c athymic nude mouse assessed as prostate specific antigen level in plasma at 40 mg/kg, po bid after 28 days relative to control. Type of data set: functional. In short, it runs like this: as §1
Data set [10] is described as follows: Anticancer activity against human LNCaP-hr cells xenografted in BALB/c athymic nude mouse assessed as change in tumor volume at 20 mg/kg, po bid after 28 days relative to control. It counts as functional. In short, it runs like this: as §1
Data set [11] deals with Mus musculus. Briefly: Toxicity in athymic nude BALB/c mouse xenografted with human LNCaP-hr cells assessed as body weight loss at 20 mg/kg, po bid after 28 days. Type of data set: organism-based. Details: dose 20 mg/kg, route oral. The following applies: in vivo. The procedure, abridged: as §3
The nature of data set [12]: Anticancer activity against human LNCaP-hr cells xenografted in BALB/c athymic nude mouse assessed as prostate specific antigen level in plasma at 100 mg/kg, po qd after 28 days relative to control. It counts as functional. In short, it runs like this: as §1
Data set [13] in a line: Anticancer activity against human LNCaP-hr cells xenografted in BALB/c athymic nude mouse assessed as change in tumor volume at 100 mg/kg, po qd after 28 days relative to control. Type of data set: functional. The procedure, abridged: as §1

The term T/C denotes the ratio of treated to control. In the case of `Cc1nn(-c2ccc(C#N)c(Cl)c2)c(C)c1Oc1ccc(NC(=O)C(C)(C)C)cn1`, the figures for the T/C in data set [1] and in data set [2] were 17% and 2%, respectively. The Activity was determined as 8% in data set [3] and 5% in data set [4].

With `Cc1nn(-c2ccc(C#N)c(Cl)c2)c(C)c1Cc1ccc(C(=O)NC(C)(C)C)cc1`, the Activity in data set [3] stood at 33%; in [4] it was 57%.

For the molecule `Cc1nn(-c2ccc(C#N)c(Cl)c2)c(C)c1Cc1ccc(C(=O)N2CCOCC2)cc1`, the Activity in [3] is 35%.

Take `Cc1nn(-c2ccc(C#N)c(Cl)c2)c(C)c1Cc1ccc(C(=O)NCC(C)(C)O)cc1`: the Activity result was “Non-toxic” in data set [5]; “Non-toxic” in data set [7]; 27% in [3]; 31% in data set [4]; “Non-toxic” in data set [11]. Besides, the T/C in data set [6] was 3%; in data set [8], 88%; in data set [9] it was 23%; in data set [10], 15%.

Regarding `CC(O)(CS(=O)(=O)c1ccc(F)cc1)C(=O)Nc1ccc(C#N)c(C(F)(F)F)c1` (configuration not stated) [BICALUTAMIDE], the figures for the T/C in data set [12] and in data set [13] were 142% and 37%, respectively. The Activity in [4] is greater than 100%.

Regarding `Cc1nn(-c2ccc(C#N)c(Cl)c2)c(C)c1Oc1ccc(C(=O)NCC(C)(C)O)cc1`, the values for the Activity in [3] and in [4] were 33% and greater than 100%, respectively.

On to `Cc1nn(-c2ccc(C#N)c(Cl)c2)c(C)c1Cc1ccc(C(=O)NCCO)cc1`, for which the Activity in [3] was 33%.

As to `CC(=O)Nc1ccc(Oc2c(C)nn(-c3ccc(C#N)c(Cl)c3)c2C)cn1`, the Activity was 11% in data set [3] and 39% in data set [4].

With `Cc1nn(-c2ccc(C#N)c(Cl)c2)c(C)c1Cc1ccc(C(=O)N(C)C)cc1`, the Activity in [3] is 21%.

For the molecule `CC(=O)Nc1ccc(Oc2c(C)nn(-c3ccc(C#N)c(Cl)c3)c2C)nc1`, the Activity amounted to 8% in [3] and 14% in data set [4].

Regarding `Cc1nn(-c2ccc(C#N)c(Cl)c2)c(C)c1Cc1cccc(C(N)=O)c1`, the Activity was found to be 21% in data set [3] and 35% in data set [4].

Consider `Cc1nn(-c2ccc(C#N)c(Cl)c2)c(C)c1Cc1ccc(C(N)=O)cc1`, for which the Activity in data set [3] was 76%.

For `Cc1nn(-c2ccc(C#N)c(Cl)c2)c(C)c1Oc1ccc(C(=O)N2CCOCC2)cc1`, the Activity in data set [3] and in data set [4] was 22% in each case.
